Source: PubChem BioAssay (Sanford-Burnham Center for Chemical Genomics)
Only some compounds are listed: those with a hit (about 1.9% of all), similar ones and a draw of the others.
LMPTP inh = LMPTP (human) inhibition; P24666; recombinant LMPTP-A, OMFP fluorogenic substrate, fluorescence intensity; inhibition, % at 20 µM; 0.22% of 360,000 active;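 active = compounds that cut the enzyme signal by at least half of the control window in the single-dose screen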;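 also: plate controls were DMSO wells with enzyme plus substrate for no effect and substrate without enzyme for full effect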
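Test system – LMPTP-A enzyme · Amount – LMPTP-A at 0.625 nM final in the reaction · Buffer or medium – Bis-Tris pH 6.0, DTT, detergent · Reagent – OMFP 400 µM · Doses – single 20 µM dose · Schedule – reaction 50 min, room temperature, dark · Detection – fluorescence intensity of OMFP turnover product · Evaluation – percent inhibition versus substrate-only and uninhibited controls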
Scp1 inh = Scp-1 (human) phosphatase inhibition | Q9GZU7 | Recombinant Scp1, phosphopeptide, malachite green phosphate absorbance | inhibition, % at 20 µM | 0.88% of 340,000 active;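 active = inhibition above about 50% at 20 µM, limit read from the data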;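 also: plate controls were DMSO wells with enzyme for no effect and wells lacking enzyme for full effect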
Target sequence (Q9GZU7 76-261 limits assumed): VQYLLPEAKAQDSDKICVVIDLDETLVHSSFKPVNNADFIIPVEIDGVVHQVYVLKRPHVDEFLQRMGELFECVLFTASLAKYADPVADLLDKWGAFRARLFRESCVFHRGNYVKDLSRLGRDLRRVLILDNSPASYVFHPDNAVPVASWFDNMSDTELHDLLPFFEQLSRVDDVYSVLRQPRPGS
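Test system – truncated SCP-1 phosphatase (76-261aa) · Reagent – Phosphorylated 17-residue peptide substrate · Incubation – 45 min room-temperature reaction, 5 min colour, 30 min stabiliser · Detection – colorimetric phosphate reagent with accelerator and stabiliser, absorbance at 630 nm · Measure – % inhibition at 20 µM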
SUMO1-SIM PPI = alters human SUMO1 binding to SIM partners; 0.33% of 360,000 active; SUMO1 binding to a labelled peptide, TR-FRET, 1 h; inhibition, % at 20 µM; in the data active = inhibition above about 37%
Target sequence (P63165 whole entry, looked up): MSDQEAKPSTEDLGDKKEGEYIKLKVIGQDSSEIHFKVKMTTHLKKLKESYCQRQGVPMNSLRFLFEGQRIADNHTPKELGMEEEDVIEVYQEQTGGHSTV
STEP inh = blocks human striatal-enriched tyrosine phosphatase. P54829. recombinant STEP, OMFP fluorogenic substrate, fluorescence. inhibition, % at 20 µM. 0.25% of 360,000 active;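 active = inhibition at 20 µM, scaled per plate between control wells, above about 37%, limit read from the data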;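 also: 0% = DMSO with enzyme and substrate and 100% = substrate only without enzyme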
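System: isolated STEP enzyme; schedule: 20 min enzyme reaction at room temperature, protected from light; medium: Bis-Tris buffer pH 6.0, 2.5 mM DTT, 0.005% Tween 20; signal: fluorescence, 480/540 nm; dosing: single compound dose of 20 µM, 1% DMSO final; also added: OMFP substrate, 25 µM final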
DNMT1 block = blocks human DNA methyltransferase DNMT1 | P26358 | DNMT1 molecular beacon, Hinp1I cleavage, fluorescence | inhibition (reported as % activation of signal), % at 10 µM | 0.83% of 360,000 active | AID 588458; in the data active = inhibition above about 50%
CSN inh = inhibitors of human CSN-mediated cullin deneddylation; Q92905; Purified CSN, SCF-Nedd8-OG deneddylation, fluorescence polarization; 0.38% of 360,000 active; inhibition, % at 12.5 µM; AID 651999;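 active = pattern-corrected inhibition above about 35%, with an unprinted fluorescence ratio check between 0.5 and 1.5, limit read from the data, passing the limit was not always enough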;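 also: 0% = enzyme with substrate and 100% = substrate without enzyme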
Target sequence (Q92905 whole entry, looked up, one chain of several): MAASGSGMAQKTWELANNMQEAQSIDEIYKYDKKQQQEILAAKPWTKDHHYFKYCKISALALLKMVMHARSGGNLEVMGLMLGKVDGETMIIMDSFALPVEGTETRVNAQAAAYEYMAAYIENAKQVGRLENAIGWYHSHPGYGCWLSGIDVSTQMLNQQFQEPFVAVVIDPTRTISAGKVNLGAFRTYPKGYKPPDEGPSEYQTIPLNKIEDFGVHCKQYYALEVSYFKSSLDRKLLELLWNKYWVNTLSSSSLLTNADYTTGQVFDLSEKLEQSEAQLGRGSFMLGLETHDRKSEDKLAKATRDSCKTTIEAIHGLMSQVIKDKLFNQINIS
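Material: purified human Csn5 enzyme expressed in HEK293T cells / Medium: Tris buffer pH 7.5, NaCl, DTT, Tween-20, trehalose, ovalbumin / Compound dosing: 12.5 µM single point / Schedule: 90 min incubation of compound, enzyme and substrate at room temperature / Signal: fluorescence polarization of the substrate / Control set: no-enzyme wells high, enzyme-with-substrate wells low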
Beacon interf DR = counter-screen for DNMT1 inhibitors: spectral interference, dose response. shares compounds with DNMT1 block. molecular beacon fluorescence. IC50, µM. 200 tested, under 10 active
DNMT1 inh conf = DNMT1 inhibition confirmation, single concentration; inhibition, % at 10 µM; shares compounds with DNMT1 block; DNMT1 molecular beacon HinP1I cleavage, fluorescence; 8% of 2,300 active;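 active = average inhibition of at least 30% in the single-concentration confirmation test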
DNMT1 interf = beacon fluorescence artifact counter-screen. shares compounds with DNMT1 block. DNMT1 molecular beacon spectral interference counterscreen, fluorescence 485/520. activation (fluorescence interference), % at 10 µM. 1% of 2,300 active. AID 602387;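 active = activation of at least 30% at 10 µM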;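 also: DNMT1 catalytic domain with a HinP1I cleavage step and a FAM/dabcyl DNA beacon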
STEP conf = confirmation of human STEP phosphatase inhibitors; inhibition, % at 20 µM; shares compounds with STEP inh; 32% of 520 active; AID 623866; recombinant STEP, OMFP fluorogenic substrate, fluorescence;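 also: 0% = enzyme with substrate plus DMSO and 100% = substrate without enzyme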
* = called active by the depositor; · = no result shown. Unless noted, no rule for the calls is given here.

SMILES	LMPTP inh	Scp1 inh	SUMO1-SIM PPI	STEP inh	DNMT1 block	CSN inh	DNMT1 inh conf	DNMT1 interf	others
CCc1ccccc1N1CC(C(=O)Nc2nccs2)CC1=O (stereo not drawn)	0	-7	-1	2	1	-2	·	·
COc1ccc(C2C(C(=O)c3ccccc3)=C(C)Nc3nc4ccccc4n32)cc1OC (stereo not drawn)	-2	0	1	3	59*	5	0	1
CCOC(=O)CC(NS(=O)(=O)c1ccc2[nH]cc(C(=O)O)c(=O)c2c1)c1ccc(OCC)c(OC)c1 (stereo not drawn)	2	48	9	74*	73*	9	5	-3	STEP conf=25*
COc1ccc(Nc2nc(=O)c3cc([N+](=O)[O-])ccc3s2)cc1	80*	1	-7	43*	65*	2	1	-6	STEP conf=-4
O=C(N/N=C/c1ccc(Br)s1)c1ccc([N+](=O)[O-])cc1	80*	-5	-4	69*	79*	19	-1	-2	STEP conf=-8
O=C1NC[C@@H](CCCCN2C[C@H](Cc3ccc(O)cc3)N(CC3CCCCC3)C(=O)C2=O)N(CCC2CCCCC2)C1=O	0	·	4	·	·	-4	·	·
CSc1ccc(C=NNc2ccc(S(=O)(=O)Nc3ccccc3C(=O)O)cc2[N+](=O)[O-])cc1	91*	5	96*	44*	86*	15	55*	-8	Beacon interf DR=>99;STEP conf=59*
O=S(=O)(Nc1ccc(-c2ccc(N3CCOCC3)nn2)cc1)c1ccc(Cl)c(Cl)c1	3	-1	-12	4	83*	-6	5	5
O=C(Cc1nnc(NC(=O)Nc2ccc(Cl)cc2)s1)NCc1ccccc1	-1	0	1	0	48	-6	1	4
CC1(C(=O)Nc2ccc3c(c2)OCCO3)CCC(=O)N1CCc1c[nH]c2ccccc12 (stereo not drawn)	0	·	2	-2	-2	-1	·	·
Cc1cc(C)c(NC(=O)Cn2nnc(C(=O)NCCc3ccccc3)c2N)c(C)c1	0	-2	8	-2	23	8	·	·
O=C(CSc1nc2c(cnn2-c2ccccc2)c(=O)[nH]1)c1ccc(Cl)cc1	-1	-4	5	1	86*	88*	31*	4	Beacon interf DR=>99
O=C(N/N=C/c1cccc([N+](=O)[O-])c1)c1cccc(Br)c1	0	-7	4	-3	-2	5	·	·
CC1=NNC(=O)C1CC(=O)N/N=C/c1ccc(C)o1 (stereo not drawn)	-1	-9	-8	1	-2	4	·	·
CC(=O)Nc1ccc(NC(=O)C2CCCN2C(=O)Nc2ccccc2[N+](=O)[O-])cc1 (stereo not drawn)	0	-2	-24	85*	80*	5	2	6	STEP conf=7
Cc1ccccc1-c1noc(C(C)NC(=O)c2ccco2)n1 (stereo not drawn)	-1	-6	5	-1	-1	0	·	·
O=C(c1ccco1)N1CCN(C(c2cccs2)c2nnnn2C2CCCCC2)CC1 (stereo not drawn)	0	-4	-7	2	-1	7	·	·
O=C(NCCCN1CCCC1)c1ccc2c(c1)N(Cc1cccc(Cl)c1)C(=O)c1ccccc1S2(=O)=O	2	·	-10	1	-5	-2	·	·
CCOc1ccc(OCC)c(NC(=O)CCSCCc2ccccn2)c1	0	0	3	97*	89*	-1	1	5	STEP conf=0
CCOc1ccc(CCNC(=O)CSc2nc3ncc(Cl)cc3[nH]2)cc1OCC	-3	1	4	2	2	-5	·	·
COC(=O)c1sc(NC(=O)/C=C/c2ccccc2Cl)nc1C	36	46	30	57*	62*	23	3	0	STEP conf=1
Cc1nn(-c2ccccc2)c(Cl)c1/C=N/Nc1ccc(S(=O)(=O)Nc2ccccc2C(=O)O)cc1[N+](=O)[O-]	43	0	21	8	100*	-2	82*	-10	Beacon interf DR=>99
CCn1c2ccccc2c2nnc(SCC(N)=O)nc21	-1	-1	-10	2	-1	6	·	·
COC(=O)[C@H](Cc1ccccc1)N1C/C=C\COc2c(Cl)cc(Cl)cc2S1(=O)=O	5	-7	9	-6	82*	-5	4	5
O=c1cc(-c2ccccc2)nc2nc(-c3ccco3)[nH]n12	51*	-1	54*	86*	104*	72	-2	4	STEP conf=0
SMILES	LMPTP inh	Scp1 inh	SUMO1-SIM PPI	STEP inh	DNMT1 block	CSN inh	DNMT1 inh conf	DNMT1 interf	others
CCOc1ccc(N2CC(C(=O)Nc3cccc(S(=O)(=O)NC4=NCCC4)c3)CC2=O)cc1 (stereo not drawn)	-1	-13	5	-3	-3	-4	·	·
Cc1cc2nc(-c3ccc(NC(=O)C(C)C)cc3)oc2cc1C	0	-7	-1	-4	63*	21	4	1
CC(=O)N1CCC(N(CCN2CCOCC2)C(=S)Nc2ccc(C)cc2C)CC1	1	-2	5	6	4	1	·	·
Clc1ccc(-c2nc(NCCCN3CCOCC3)c3ccccc3n2)cc1	42	2	5	-1	14	1	·	·
Cc1cccc(C(=O)Nc2ccc(N3CCN(c4ccc(C(F)(F)F)cn4)CC3)nc2)c1	50	10	1	77*	70*	1	1	2	STEP conf=4
O=C(N/C(=C/c1cccc([N+](=O)[O-])c1)C(=O)N1CCCCCC1)c1ccco1	-2	4	-26	-1	1	1	·	·
O=C(Cn1cc([N+](=O)[O-])ccc1=O)NCC(=O)Nc1ccc(F)c(F)c1F	0	-5	-16	-1	0	-3	·	·
Cc1ccc(C(=O)O/N=C(\N)c2cccc([N+](=O)[O-])c2)cc1	0	-7	-17	1	1	0	·	·
Cc1cc2nc(-c3ccccc3)c(Cc3ccsc3)n2c(C)c1Br	2	·	5	·	·	-2	·	·
Cc1ccccc1OCC(=O)NCCCNC(=O)c1ccncc1	0	-1	-2	-1	78*	-2	1	4
O=C(CN1CCOCC1)Nc1ccc([N+](=O)[O-])cc1Br	-1	-8	-18	-3	-3	2	·	·
CCOc1ccc(/C=c2\sc3nc(-c4ccco4)nn3c2=O)cc1OCC	0	42	12	1	65*	24	4	-1
